# Assay outcomes deposited in PubChem BioAssay by The Scripps Research Institute Molecular Screening Center.
# SIAE primary: human SIAE inhibition, primary screen. Q9HAT2. SIAE FP-Rh probe binding, fluorescence polarization. inhibition, % at 9.66 µM. hit rate 0.69% among 370,000. AID 1053197;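 active = inhibition above a cutoff: mean of compounds within the control limits plus 3 SD of those, cut at about 17% in these data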;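 note: 0% = plate median of compound wells and 100% = probe without SIAE protein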
# Target sequence (Q9HAT2 whole entry, looked up): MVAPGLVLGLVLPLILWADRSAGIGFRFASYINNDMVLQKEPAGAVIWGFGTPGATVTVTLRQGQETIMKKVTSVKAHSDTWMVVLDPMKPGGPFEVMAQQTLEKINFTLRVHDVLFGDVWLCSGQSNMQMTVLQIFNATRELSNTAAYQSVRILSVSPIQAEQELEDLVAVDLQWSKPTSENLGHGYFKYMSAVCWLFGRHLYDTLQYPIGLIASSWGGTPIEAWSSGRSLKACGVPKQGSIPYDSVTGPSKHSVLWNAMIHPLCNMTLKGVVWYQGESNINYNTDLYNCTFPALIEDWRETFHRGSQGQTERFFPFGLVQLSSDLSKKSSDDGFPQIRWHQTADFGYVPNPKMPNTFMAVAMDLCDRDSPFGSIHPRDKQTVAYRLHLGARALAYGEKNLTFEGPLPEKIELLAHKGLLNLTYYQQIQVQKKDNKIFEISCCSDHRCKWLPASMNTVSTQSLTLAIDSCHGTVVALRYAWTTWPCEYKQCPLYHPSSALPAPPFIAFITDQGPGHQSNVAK
# TCR-CD3 inh: human TCR-CD3 binding inhibition; TAMRA-labeled TCR probe fluorescence, biochemical; inhibition, % at 9.4 µM; hit rate 0.37% among 360,000; AID 651800; in the data active = inhibition above about 19%;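 note: recombinant mutant TCR 2C K166C tagged with TAMRA read by polarization; 0% = receptor in buffer alone and 100% = receptor with positive control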
# PRMT1 FP inh: inhibitors of human PRMT1; hit rate 1.3% among 370,000; recombinant PRMT1, activity-based probe fluorescence polarization; inhibition, % at 2.79 µM; AID 652257; Q99873;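 active = inhibition above about 21% made by adding two undisclosed values, limit read from the data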
# rCAG binder: molecules binding r(CAG) RNA repeats. r(CAG) RNA repeat, TO-PRO-1 dye displacement fluorescence. inhibition, % at 3 µM. hit rate 1.3% among 370,000. AID 651821;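 active = inhibition above the plate cutoff, the mean of all test compounds on that plate plus 3 SD, cut at about 35% in these data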;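 note: 0% = DMSO alone and 100% = 100 µM mitoxantrone as full dye displacement; higher means more dye released from RNA so lower well fluorescence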
# mABHD4 FP: inhibitors of mouse ABHD4; purified mABHD4, FP-Rh probe fluorescence polarization; hit rate 0.54% among 370,000; inhibition, % at 8.92 µM;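 active = inhibition exceeding the mean over every tested compound plus 3 SD, cut at about 30% in these data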;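 note: 0% = plate median of compound wells and 100% = S159A mutant with DMSO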
#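 Assay system: wild-type mouse ABHD4 protein; compound: single nominal dose of 8.92 µM, 0.89% DMSO final; schedule: 45 min + 60 min at 25 °C; measured by: FP readout, ex 525 nm / em 598 nm; evaluation: % inhibition of FP-Rh probe binding versus controls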
# mABHD4 conf: confirmation of mouse ABHD4 inhibitors; shares compounds with mABHD4 FP; purified mABHD4, FP-Rh probe fluorescence polarization; inhibition, % at 8.92 µM; hit rate 55% among 1,800; AID 720658;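 active = mean inhibition across replicates above the hit cutoff set in the primary screen, cut at about 30% in these data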;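 note: 0% = wild-type ABHD4 with DMSO and 100% = catalytically dead S159A mutant with DMSO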
# SIAE inh conf: confirmation of human SIAE inhibitors; SIAE FP-Rh activity-based probe, fluorescence polarization; AID 1117263; shares compounds with SIAE primary; hit rate 13% among 2,300; inhibition, % at 9.66 µM;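 active = mean inhibition of the replicates above the hit cutoff set in the primary screen, cut at about 17% in these data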;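 note: 0% = SIAE with DMSO and probe and 100% = probe without SIAE; inhibitors lower polarization as more probe stays unbound to SIAE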
# Active calls of the source: *; · = no result shown. Hits are enriched below; roughly 3.3% of the tested compounds scored in any of these assays.
SMILES,SIAE primary,TCR-CD3 inh,PRMT1 FP inh,rCAG binder,mABHD4 FP,mABHD4 conf,others
Oc1ccc(Cl)cc1CNc1cccc2cccnc12,20.1*,-1.2,6.5,7.5,36.2*,0.8,SIAE inh conf=7.0
COC(=O)c1ccc(CNC(=O)COC(=O)/C=C/c2cc(OC)c(OC)c(OC)c2)cc1,-6.9,0.1,-2.3,-1.9,-1.2,·,
CC1=CCC2C(=O)N(c3cccc(C(=O)N(C)C4CCCCC4)c3)C(=O)C2C1 (stereo unspecified),14.7,-1.7,-0.2,-8.0,-2.8,·,
CCc1nnc(NS(=O)(=O)c2ccc(NC(=O)OC)cc2)s1,2.3,7.0,5.8,0.8,3.8,·,
O=C1C=C(Nc2ccccc2C(=O)O)c2ccccc2C1=O,7.3,1.9,13.1,28.9,44.0*,53.0*,
O=C1CCCCC1Nc1ccc([N+](=O)[O-])cc1 (stereo unspecified),-3.9,5.6,0.4,2.1,1.7,·,
Brc1ccc(-c2ccc(/C=N/Nc3nc4ccccc4[nH]3)o2)cc1,19.2*,-0.5,4.0,24.7,32.5*,59.4*,SIAE inh conf=33.8*
CN(C)[C@@H]1CCN(c2cccc3c2S(=O)(=O)N2CC[C@H](C2)O3)C1,-4.9,·,-2.7,1.9,-1.6,·,
Cc1ccc(-n2c(SCC(=O)Nc3ccccc3-c3ccccc3)nnc2-c2cnccn2)cc1,-2.2,·,11.1,6.4,-7.3,·,
CCOc1ccccc1C1C(C(N)=O)=C(C)Nc2nc(CCCO)nn21 (stereo unspecified),-3.9,-5.0,1.1,1.6,31.3*,8.2,
CC(CNc1ccccc1O)C(=O)O (stereo unspecified),3.7,-1.3,23.5*,5.5,33.7*,1.9,
COc1ccc([C@@H](C)NC(=O)c2ccc3oc(C(C)C)nc3c2)cc1,4.5,0.6,-0.8,-4.0,-5.7,·,
Cc1cc(SCC(=O)c2ccc3c(c2)OCO3)nc2ccccc12,-0.9,8.5,-0.1,8.9,-8.2,·,
COc1ccc(C=O)cc1CSc1ccccn1,6.0,1.7,6.0,1.7,5.8,·,
CN(C)c1ccc(NC2=C(Cl)C(=O)c3ccccc3C2=O)cc1,9.7,-2.5,9.8,2.8,42.6*,54.0*,
COc1ccc([C@H]2OC(=O)C[C@@H]2C(=O)N2CCN(c3ccccc3Cl)CC2)cc1OC,-1.4,·,-2.2,1.7,-1.6,·,
Oc1cccc(/C=N/c2c(-c3ccco3)nc3ccccn23)c1,25.6*,8.7,16.1,8.2,34.3*,12.5,SIAE inh conf=2.4
Oc1c(Br)cc(Br)cc1CNc1cccc2cccnc12,31.6*,5.8,12.2,30.7,55.7*,-10.0,SIAE inh conf=14.6
OC(CNCCC1C=Nc2ccccc21)Cn1c2ccc(Cl)cc2c2cc(Cl)ccc21 (stereo unspecified),26.6*,18.1,1.0,15.4,34.4*,43.9*,
CCCCC1CC(CSc2ncn[nH]2)OC1=O (stereo unspecified),4.8,0.6,1.0,-1.1,79.2*,-13.4,
CCc1ccc(S(=O)(=O)Nc2cc(SCC(=O)O)c(O)c3ccccc23)cc1,6.9,0.3,76.8*,29.5,31.4*,45.0*,
CCOc1ccccc1N(CC(=O)Nc1ccccc1F)S(=O)(=O)c1ccccc1,-7.2,-2.5,0.2,-3.2,-3.9,·,
O=C(O)Cc1ccc(NC(=O)c2ccc3c(c2)C(=O)N(Cc2ccco2)C3=O)cc1,-1.0,2.5,1.8,19.4,5.5,·,
Cc1nn(-c2ccccc2)c(N2CCCC2)c1/C=N/NC(=S)Nc1ccccc1C(F)(F)F,5.8,-2.3,-0.9,7.8,54.1*,57.5*,
OCc1nc2ccccc2n1CCCc1ccccc1,7.0,-2.6,-1.0,-0.7,2.6,·,
SMILES,SIAE primary,TCR-CD3 inh,PRMT1 FP inh,rCAG binder,mABHD4 FP,mABHD4 conf,others
COc1ccccc1-c1ccc([C@@H]2C[C@H]3[C@H](CON3C)CN2CC2CCCCC2)cc1,-1.9,-7.0,-4.2,2.6,-0.8,·,
Nc1ccc(Nc2nc3ccccc3[nH]2)cc1,57.2*,-17.1,5.8,11.6,31.1*,59.1*,SIAE inh conf=57.6*
O=C(NCCc1ccccc1)C(=O)NCC1OCCN1S(=O)(=O)c1cc(F)ccc1F (stereo unspecified),-8.1,-0.4,-2.4,9.3,-1.8,·,
O=C(COC(=O)c1ccc(Sc2ncn[nH]2)c([N+](=O)[O-])c1)Nc1ccc(Cl)cc1,-6.7,·,-9.9,20.2,-12.2,·,
N#CCC[C@@H]1CC[C@]2(CCCN(Cc3ccc(Br)cc3)C2)O1,-3.7,·,9.0,1.6,-7.6,·,
N#CCC[C@H]1CC[C@]2(CCCN(C(=O)c3ccno3)C2)O1,3.6,·,6.1,1.8,-4.7,·,
CN(C(=S)NC(=O)C12CC3CC(CC(C3)C1)C2)c1ccc(O)cc1,18.5*,17.1,26.4*,7.8,41.1*,15.1,SIAE inh conf=0.8
c1ccc(-c2c[nH]c3ccc(OCCN4CCOCC4)c(-c4ccccc4)c23)cc1,2.0,·,-0.4,3.4,2.5,·,
NS(=O)(=O)c1ccc(N/N=C/c2ccc(O)cc2O)c([N+](=O)[O-])c1,6.0,-1.0,8.7,15.7,18.2,·,
COc1cc2nc(Nc3ccc(C)c(Cl)c3)nc(N)c2cc1OC,58.2*,-0.5,-1.7,18.3,42.1*,65.8*,SIAE inh conf=61.5*
CC(C)Nc1ccc(Nc2ccnc3cc4ccccc4cc23)cc1,8.2,-1.5,-2.5,23.0,31.2*,54.5*,
Cc1ccc(C(=O)N/C(=C/c2ccco2)C(=O)Nc2cccc(C(=O)O)c2)cc1,5.5,2.0,16.0,22.4,14.6,·,
COc1ccccc1C=NNC(=O)CSc1nc2ccccc2n1Cc1ccc(Cl)cc1,-11.7,·,-1.5,10.0,-11.6,·,
COc1cc(NC(=O)Nc2nc(C(N)Cc3ccc(C(F)(F)F)cc3)cs2)cc(OC)c1OC (stereo unspecified),-21.0,-14.1,-1.3,32.8,44.3*,38.9*,
COc1ccc(COC[B-](F)(F)F)cc1,0.1,5.9,-2.8,2.3,43.6*,28.6,
Cc1cc(C)cc(OC(C)CCN2CCC(C(O)(c3ccccc3)c3ccccc3)CC2)c1 (stereo unspecified),-6.0,·,2.8,-0.6,16.9,·,
O=Cc1cc(N=Nc2ccccc2Cl)ccc1O,9.5,4.9,2.2,13.2,29.9*,35.2*,
N=C1c2c(cc(=O)n3c2[nH]c2ccccc23)CN1CCN1CCOCC1,12.6,-2.4,6.2,14.6,30.8*,12.7,
O=C(O)C1Cn2c(nc3c(c2=O)C2(CCCC2)Cc2ccccc2-3)S1 (stereo unspecified),1.8,-1.4,-1.7,19.5,41.6*,41.6*,
COc1cccc2c(NCc3ccccc3)nc(-n3c(N)nc4ccccc43)nc12,6.7,·,-3.5,·,37.1*,20.5,
CC1=C(C(=O)NCc2ccco2)C2(CCC(C)CC2)OC1=O (stereo unspecified),0.1,-8.9,5.3,6.4,30.8*,-5.4,
Nc1[nH]n2c(=O)c3c(nc2c1N=Nc1ccc(Cl)cc1)CCCC3,6.6,2.6,-1.6,16.5,31.0*,33.5*,
COc1cc2ccc(=O)oc2c(O)c1O,25.8*,10.8,5.4,-0.6,31.6*,6.1,SIAE inh conf=15.4
